According to ChEMBL document CHEMBL1134354, “Anti-AIDS agents. 42. Synthesis and anti-HIV activity of disubstituted (3'R,4'R)-3',4'-di-O-(S)-camphanoyl-(+)-cis-khellactone analogues” (J Med Chem, 2001):
pEC50, pIC50: −log10 of the molar value. Active and inactive are the calls of the source. The rule behind the calls is not given here.

Tests used:
H9 [1] = test: Inhibitory activity against HIV-1 replication in H9 lymphocytes; assay type: functional, cell-based; conditions: Homo sapiens
Method in brief: (§1)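 They were infected with HIV-1 at a moi of 0.1–0.01 for 4 h, washed three times, and then cultured for 4 days with graded drug concentrations; AZT was run as a control. Day-4 cell-free supernatant p24 was measured by ELISA. Toxicity was measured by Coulter counts of mock-infected cells.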

H9 [2] = test: Toxicity was determined in H9 lymphocytes; assay type: functional, cell-based; conditions: Homo sapiens; method in brief: as §1
[3] = Therapeutic index is the ratio of IC50 to EC50 in H9 lymphocytes; assay type: cell-based; conditions: human, read-out: TI; method in brief: as §1
H9 [4] = test: Inhibitory activity against HIV-1 replication in H9 lymphocytes; NS= no suppression; assay type: functional, cell-based; conditions: Homo sapiens; method in brief: as §1

| SMILES | pEC50 (H9 [1]) | pIC50 (H9 [2]) | selectivity ratio [3] | NS (H9 [4]) |
| --- | --- | --- | --- | --- |
| CC1(C)Oc2ccc3c4c(c(=O)oc3c2[C@@H](OC(=O)C23CCC(C)(C(=O)O2)C3(C)C)[C@H]1OC(=O)C12CCC(C)(C(=O)O1)C2(C)C)CCCC4 (stereo partly drawn) | 8.67 | < 3.83 | > 69800 |  |
| Cc1cc2c(c3oc(=O)cc(C(C)C)c13)[C@@H](OC(=O)C13CCC(C)(C(=O)O1)C3(C)C)[C@@H](OC(=O)C13CCC(C)(C(=O)O1)C3(C)C)C(C)(C)O2 (stereo partly drawn) |  | < 3.83 |  | inactive |
| Cc1c(Cl)c(=O)oc2c3c(ccc12)OC(C)(C)[C@H](OC(=O)C12CCC(C)(C(=O)O1)C2(C)C)[C@@H]3OC(=O)C12CCC(C)(C(=O)O1)C2(C)C (stereo partly drawn) | 8.70 | 3.98 | 51700 |  |
| CC1(C)Oc2ccc3ccc(=O)oc3c2[C@@H](OC(=O)C23CCC(C)(C(=O)O2)C3(C)C)[C@H]1OC(=O)C12CCC(C)(C(=O)O1)C2(C)C (stereo partly drawn) | 9.59 |  | 137000 |  |
| COc1cc2c(c3oc(=O)cc(C)c13)[C@@H](OC(=O)C13CCC(C)(C(=O)O1)C3(C)C)[C@@H](OC(=O)C13CCC(C)(C(=O)O1)C3(C)C)C(C)(C)O2 (stereo partly drawn) | 11.14 | < 3.82 | > 2.08e+07 |  |
| Cc1cc(=O)oc2c3c(cc(OCc4ccccc4)c12)OC(C)(C)[C@H](OC(=O)C12CCC(C)(C(=O)O1)C2(C)C)[C@@H]3OC(=O)C12CCC(C)(C(=O)O1)C2(C)C (stereo partly drawn) | 5.81 | 3.87 | 87.7 |  |
| Cc1c(C)c2ccc3c(c2oc1=O)[C@@H](OC(=O)C12CCC(C)(C(=O)O1)C2(C)C)[C@@H](OC(=O)C12CCC(C)(C(=O)O1)C2(C)C)C(C)(C)O3 (stereo partly drawn) | 8.72 | < 3.81 | > 80200 |  |
| Cc1cc2c(c3oc(=O)cc(C)c13)[C@@H](OC(=O)C13CCC(C)(C(=O)O1)C3(C)C)[C@@H](OC(=O)C13CCC(C)(C(=O)O1)C3(C)C)C(C)(C)O2 (stereo partly drawn) | 8.38 | < 3.81 | > 36800 |  |
| Cc1cc2c(C)cc3c(c2oc1=O)[C@@H](OC(=O)C12CCC(C)(C(=O)O1)C2(C)C)[C@@H](OC(=O)C12CCC(C)(C(=O)O1)C2(C)C)C(C)(C)O3 (stereo partly drawn) | 8.04 | < 3.81 | > 16900 |  |
| Cc1c(-c2ccccc2)c(=O)oc2c3c(ccc12)OC(C)(C)[C@H](OC(=O)C12CCC(C)(C(=O)O1)C2(C)C)[C@@H]3OC(=O)C12CCC(C)(C(=O)O1)C2(C)C (stereo partly drawn) | 4.36 | < 3.85 | > 3.2 |  |
